Screens from PubChem BioAssay.
This is a sample that favours compounds with a hit; in the whole collection about 1.3% have one here.
EphB4 antag: blocks human EphB4 binding to ephrin-B2. P54760. EphB4 LBD / TNYL-RAW-Alexa532 peptide, fluorescence polarization. inhibition, % at 7 µM. 97,000 tested, 0.15% active;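 active = inhibition above the screen-wide mean inhibition plus 3 SD, cut at about 15% in these data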;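 note: 0% = DMSO wells and 100% = excess unlabeled TNYL-RAW peptide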
HIV Rev-RRE inh: disrupts HIV-1 Rev binding to RRE RNA. P05866. Rev peptide-RRE RNA binding, FRET. inhibition, % at 8 µM. 97,000 tested, 0.79% active. AID 704;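 active = inhibition above the screen-wide mean plus 3 SD, cut at about 35% in these data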;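 note: 0% = median DMSO wells and 100% = median Neomycin B control wells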
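Assay system: Rev peptide and RRE RNA, both fluorescently labelled; times: 5 min preincubation and 15 min binding, 25 °C; detection: FRET, ex 480 nm, em 540 and 671 nm; read-out basis: % inhibition from 671/540 nm acceptor-to-donor ratio, scaled between controls; benchmarks: DMSO low control, neomycin B high control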
PTPN22 inh 2: LYP (human) phosphatase inhibition | Q9Y2R2 | 96,000 tested, 0.21% active | recombinant LYP catalytic domain, DiFMUP fluorescence | AID 640 | inhibition, % at 2 µM;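 active = inhibition at 2 µM at or above a set limit, the screen mean plus 3 SD, cut at about 24% in these data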;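 note: 0% = DMSO with enzyme and 100% = enzyme fully blocked by orthovanadate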
Target sequence (Q9Y2R2 whole entry, looked up, the tested form may be a part): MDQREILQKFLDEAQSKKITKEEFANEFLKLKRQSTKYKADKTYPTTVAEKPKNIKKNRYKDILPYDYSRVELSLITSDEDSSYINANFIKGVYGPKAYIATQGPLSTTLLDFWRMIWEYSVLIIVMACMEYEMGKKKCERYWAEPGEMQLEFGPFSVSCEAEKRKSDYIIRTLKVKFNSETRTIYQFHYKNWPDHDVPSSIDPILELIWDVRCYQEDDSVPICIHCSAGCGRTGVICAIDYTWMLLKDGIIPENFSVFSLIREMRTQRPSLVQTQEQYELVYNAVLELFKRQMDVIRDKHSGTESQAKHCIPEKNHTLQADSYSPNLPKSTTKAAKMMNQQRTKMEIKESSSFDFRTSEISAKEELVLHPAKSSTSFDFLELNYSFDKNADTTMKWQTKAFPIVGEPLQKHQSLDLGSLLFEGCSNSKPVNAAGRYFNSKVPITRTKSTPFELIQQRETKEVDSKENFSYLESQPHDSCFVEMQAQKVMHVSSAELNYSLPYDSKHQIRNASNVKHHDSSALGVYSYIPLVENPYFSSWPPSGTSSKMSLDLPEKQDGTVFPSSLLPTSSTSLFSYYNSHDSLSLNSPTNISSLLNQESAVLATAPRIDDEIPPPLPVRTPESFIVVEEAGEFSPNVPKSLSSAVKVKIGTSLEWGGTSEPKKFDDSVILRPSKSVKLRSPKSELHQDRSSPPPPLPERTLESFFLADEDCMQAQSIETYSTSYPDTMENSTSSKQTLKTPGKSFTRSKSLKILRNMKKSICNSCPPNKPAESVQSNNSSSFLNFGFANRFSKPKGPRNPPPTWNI
PTPN22 act: LYP (human) phosphatase activation; activation, % at 2 µM; recombinant LYP, DiFMUP fluorescence; 0 = plate median, 100 = signal doubled; 96,000 tested, 0.11% active;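 active = activation at 2 µM above a set limit, the mean plus 5 SD, cut at about 37% in these data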
Active calls of the source: *; [ ] = remark or other dose.

SMILES	EphB4 antag	HIV Rev-RRE inh	PTPN22 inh 2	PTPN22 act
Cc1ccc(S(=O)(=O)NC2CCCc3ccccc32)cc1C (centres undefined)	2.6	16.0	2.1	0.3
CCCCCCCCOc1ccc(C2OC34CCCCC3C(C#N)(C#N)C2(C#N)C(=N)O4)cc1 (centres undefined)	3.9	42.9*	8.1	-4.5
COc1ccc(C2N(S(=O)(=O)c3ccccc3)CCN2S(=O)(=O)c2ccc(C)cc2)cc1 (centres undefined)	0.5	20.3	-9.3	11.8
O=S1(=O)C=C(SCc2cccc(Cl)c2)Nc2ccccc21	5.0	2.4	-4.4	1.8
CN1CC=C2C(C#N)=C(N)C(C#N)(C#N)C(Cc3ccccc3)C2C1 (centres undefined)	-0.1	72.4*	16.1	-19.9
COc1cc(N2CCCC2)c(OC)cc1/C=C(/C#N)c1ccc(Br)cc1	-11.7	113.8*[fluorescence artefact?]	-3.5	4.5
CNc1nc(Sc2ccc(C)cc2)cc(C(F)(F)F)n1	-12.5	10.8	-21.0	23.9
COc1ccc(S(=O)(=O)c2c(N)n(Cc3ccco3)c3nc4ccccc4nc23)cc1	4.7	52.9*	3.9	-5.2
COc1ccc2nc(SCc3cnc(C)nc3N)[nH]c2c1	-5.7	6.8	57.9*	-57.1
Cc1cc(-c2csc(N)n2)c(C)n1CCc1ccccc1	-1.3	20.4	9.3	-11.4
Cc1cccc(NC(=O)c2sc3nc4c(c(-c5cccs5)c3c2N)CN(C)CC4)c1	2.2	70.9*	5.3	-3.0
O=C(NCC1CCCO1)c1onc(CSc2ccc(Cl)cc2)c1C(=O)O (centres undefined)	-5.7	-1.6	-4.1	7.4
CCn1c(C)c(C(C)=O)c(N2CCN(c3ccccn3)CC2)nc1=S	-4.5	-0.3	4.9	-4.5
Cc1ccc(OC(F)F)c(NC(=O)Nc2cccc(C(F)(F)F)c2)c1	2.0	19.7	12.9	-11.1
CCCCCCc1cc2cc(-c3nnc(-c4ccccc4OC)o3)c(=O)oc2cc1O	2.1	143.1*[fluorescence artefact?]	46.5*	-45.9
COC(=O)C1=C(C)N=c2s/c(=C/c3ccoc3)c(=O)n2C1c1ccccc1 (centres undefined)	5.7	50.7*	-1.4	-2.7
Clc1ccc(/C=N/Nc2nc(Cl)nc3ccccc23)cc1	-4.7	4.7	0.6	1.7
COc1ccc2c(C)cc(SCC(=O)Nc3c(C)n(C)n(-c4ccccc4)c3=O)nc2c1	2.0	4.4	47.1*	-46.0
COC(=O)C1=C(C)N=c2s/c(=C/c3cccs3)c(=O)n2C1c1cccs1 (centres undefined)	6.3	6.1	1.3	-3.6
COc1ccc(F)cc1S(=O)(=O)NC1CCCC1	-1.2	0.7	-10.7	11.8
O=C(Nc1ccc(-c2nc3ccc(NC(=O)c4cccs4)cc3[nH]2)cc1)c1cccs1	1.8	1.2	28.8*	-31.5
O=[N+]([O-])c1cc(/C=N\Nc2nccs2)ccc1O	-1.2	-5.2	39.7*	-38.3
O=C(/C=C/c1ccccc1)NC(NC(=S)Nc1cc(Cl)ccc1Cl)C(Cl)(Cl)Cl (centres undefined)	2.0	11.6	2.3	0.2
CC(=O)Nc1ccc(NC(=O)c2ccccc2CC[N+](=O)[O-])cc1	6.6	2.5	41.7*	-40.3
O=C1c2ccccc2C(=O)c2c1oc(C(F)(F)F)c2C(=O)c1ccccc1	4.3	15.6	2.2	0.3
SMILES	EphB4 antag	HIV Rev-RRE inh	PTPN22 inh 2	PTPN22 act
CCOc1ccc2[nH]c(=O)c(CN(Cc3nnnn3Cc3ccco3)C3CCCCC3)cc2c1	6.3	60.1*	10.0	-12.0
O=C(O)c1ccccc1C1=Nc2ccc(O)cc2Oc2cc(O)ccc21	-3.8	77.5*	9.3	-11.7
CCOc1ccccc1C1C(C(N)=O)=C(C)Nc2nc(CCCO)nn21 (centres undefined)	-5.8	2.5	-4.6	1.4
COc1cc(C2C(C#N)=C(N)OC3=C2C(=O)CC(C)(C)C3)c([N+](=O)[O-])cc1OC (centres undefined)	5.7	48.9*	-1.7	5.8
CCOC(=O)Cc1csc(NC(=O)c2sc3nc4ccc(C)cc4cc3c2N)n1	3.0	80.6*[fluorescence artefact?]	16.7	-13.8
CN(C(=O)CSc1nc(-c2ccccc2)cn1N)C(c1ccccc1)c1ccccc1	1.7	4.6	-1.8	4.2
